{"data": "Measured values gathered from unrelated publications", "target": "Calcium/calmodulin-dependent protein kinase type 1D (CAMK1D, Homo sapiens, UniProt Q8IU85)", "note": "Compare with care: the assays were run in different laboratories."}
{"Structure (SMILES)": "CC(C)(C)c1cc(C=C(C#N)C#N)cc(Br)c1O", "test": "enzyme activity, inhibitor", "setting": "0.5 µM", "measurement": "remaining activity", "value": "111%"}
{"Structure (SMILES)": "Cn1cncc1[C@](O)(COc1ccc(C#N)cc1-c1ccc(OC(F)(F)F)cc1)c1ccc(C#N)cc1", "test": "cell-free assay, competition with immobilised ligand", "setting": "1 µM", "measurement": "remaining binding", "value": "100%"}
{"Structure (SMILES)": "O=c1[nH]c2ccccc2n1C1CCN(Cc2ccc(-c3[nH]c4cc5ncnc5cc4nc3-c3ccccc3)cc2)CC1", "test": "cell-free assay", "setting": "0.5 µM", "measurement": "remaining signal", "value": "107%"}
{"Structure (SMILES)": "Nc1ncc(-c2nc(N3CCOCC3)nc(N3CCOCC3)n2)c(C(F)F)n1", "test": "binding, competition with immobilised ligand", "setting": "10 µM", "measurement": "remaining binding", "value": "100%"}
{"Structure (SMILES)": "Cn1cc(-c2cc(F)cc(N3CCn4c(cc5c4CCCC5)C3=O)c2CO)cc(Nc2ccc(N3CCN(C4COC4)CC3)cn2)c1=O", "test": "enzyme activity, inhibitor", "setting": "0.1 µM", "measurement": "inhibition", "value": "15%"}
{"Structure (SMILES)": "N#CC1(c2ccccn2)CCN(Cc2cc(C(=O)O)c(=O)n3ccccc23)CC1", "test": "cell-free assay, competition with immobilised ligand", "setting": "1 µM", "measurement": "remaining binding", "value": "100%"}
{"Structure (SMILES)": "Cc1nn(C)cc1-c1nc2c(N3CCN(Cc4ccc(Cl)cc4)CC3)c(Cl)cnc2[nH]1", "test": "binding, competition with immobilised ligand", "setting": "1 µM", "measurement": "remaining binding", "value": "100%"}
{"Structure (SMILES)": "COc1ncccc1-c1cnn2ccc(N3CCN(C(=O)OC(C)C)CC3)nc12", "test": "binding, competition with immobilised ligand", "setting": "1 µM", "measurement": "remaining binding", "value": "100%"}
